Experiment [1] addresses Opioid receptors; delta & kappa (Homo sapiens) (UniProt P41145+P41143). Nature of the experiment: Relative affinity for human opioid receptor delta1 and kappa1. It is filed as protein assay.
For experiment [2], the target named is T1, Mu-type opioid receptor (Homo sapiens, UniProt P35372). Put plainly: Inhibition of [125I]- IOXY binding to human Opioid receptor mu1.
Experiment [3] has as its target Opioid receptors; mu & kappa (Homo sapiens) (UniProt P41145+P35372). Put plainly: Relative affinity for human opioid receptor mu1 and kappa1. The format is protein assay.
The target of experiment [4] is T2, Kappa-type opioid receptor (Homo sapiens, UniProt P41145). Put plainly: Stimulatory effect on [35S]GTP gammaS binding to Opioid receptor kappa1 expressed in CHO cells compared to 500 nM U50,488. It is filed as functional, cell-based. The method in brief:
(§1)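 Membranes from CHO cells stably transfected with DNA for the human μ, δ or κ opioid receptor; agonist-stimulated [35S]GTPγS binding measured; potency given as EC50 ± SD, efficacy as Emax.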

Experiment [5] addresses T2, Kappa-type opioid receptor. Nature of the experiment: Stimulation of [35S]GTP-gamma-S, binding to Opioid receptor kappa1 expressed in CHO cells. It is filed as functional, cell-based. In outline:
as §1

Experiment [6] deals with T3, Delta-type opioid receptor (Homo sapiens, UniProt P41143). Nature of the experiment: Inhibition of [125I]- IOXY binding to human Opioid receptor delta1.
Experiment [7] has as its target T1, Mu-type opioid receptor. Nature of the experiment: Stimulation of [35S]GTP-gamma-S, binding to Opioid receptor mu1 expressed in CHO cells; ND = Not determined. The format is functional, cell-based. The method in brief:
as §1

Experiment [8] concerns the target T1, Mu-type opioid receptor. Nature of the experiment: Stimulatory effect on [35S]-GTP gammaS binding to Opioid receptor mu1 expressed in CHO cells compared to 10 uM DAMGO; ND = Not determined. The format is cell-based. In outline:
as §1

The target of experiment [9] is T2, Kappa-type opioid receptor. Nature of the experiment: Inhibition of [125I]- IOXY binding to human Opioid receptor kappa1.
Experiment [10] deals with T1, Mu-type opioid receptor. Nature of the experiment: Stimulatory effect on [35S]-GTP gammaS binding to Opioid receptor mu1 expressed in CHO cells compared to 10 uM DAMGO. It is filed as cell-based. The method in brief:
as §1

In experiment [11] the target is T3, Delta-type opioid receptor. Nature of the experiment: Stimulation of [35S]-GTP gammaS binding to Opioid receptor delta 1 expressed in CHO cells; ND = Not determined. It is filed as functional, cell-based. The method in brief: as §1
The test system of experiment [12] is Mus musculus. Nature of the experiment: In vivo antinociceptive activity against opioid receptor in mouse p-phenylquinone writhing test; No inhibition (inactive at 1 uM). It is filed as functional, organism-based.
Experiment [13] has as its system Mus musculus. Nature of the experiment: In vivo opioid receptor activity in mouse tail flick assay. The format is functional.
The test system of experiment [14] is Mus musculus. Put plainly: In vivo opioid receptor activity in mouse p-phenylquinone writhing assay. It is filed as functional.
Experiment [15] concerns Mus musculus. Nature of the experiment: In vivo antinociceptive activity against opioid receptor in mouse hot plate […] assay; No inhibition (inactive at 30 uM). It is filed as functional, organism-based.
Experiment [16] deals with T1, Mu-type opioid receptor. Nature of the experiment: Stimulation of [35S]GTP-gamma-S, binding to Opioid receptor mu1 expressed in CHO cells. The format is functional, cell-based. In outline:
as §1

The test system of experiment [17] is Mus musculus. Nature of the experiment: In vivo opioid receptor activity in mouse hot plate assay.

Each structure is given as a SMILES string. Active and inactive are the calls of the source. The rule behind the calls is not given here.

T2 sequence (P41145 whole entry): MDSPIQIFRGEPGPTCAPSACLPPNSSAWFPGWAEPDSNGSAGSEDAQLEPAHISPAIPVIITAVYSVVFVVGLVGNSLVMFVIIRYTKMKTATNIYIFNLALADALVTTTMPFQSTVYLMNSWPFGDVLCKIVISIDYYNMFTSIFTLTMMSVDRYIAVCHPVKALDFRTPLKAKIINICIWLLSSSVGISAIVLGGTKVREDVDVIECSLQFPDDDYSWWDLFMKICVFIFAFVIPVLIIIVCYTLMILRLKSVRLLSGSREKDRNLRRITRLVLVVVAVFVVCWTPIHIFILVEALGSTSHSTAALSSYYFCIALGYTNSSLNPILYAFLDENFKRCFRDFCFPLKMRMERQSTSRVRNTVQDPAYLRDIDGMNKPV
Chain of Opioid receptors; delta & kappa (Homo sapiens) (P41143 whole entry, looked up): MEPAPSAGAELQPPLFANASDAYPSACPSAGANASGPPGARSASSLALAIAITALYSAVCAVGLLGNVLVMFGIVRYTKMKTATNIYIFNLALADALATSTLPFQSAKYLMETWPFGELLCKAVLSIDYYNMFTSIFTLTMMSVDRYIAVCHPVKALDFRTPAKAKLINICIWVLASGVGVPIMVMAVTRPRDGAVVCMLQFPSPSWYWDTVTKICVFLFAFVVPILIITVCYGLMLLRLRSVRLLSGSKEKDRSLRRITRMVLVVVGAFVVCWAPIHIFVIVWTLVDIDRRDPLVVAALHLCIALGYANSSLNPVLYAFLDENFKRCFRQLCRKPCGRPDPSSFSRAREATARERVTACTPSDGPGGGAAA
Chain of Opioid receptors; delta & kappa (Homo sapiens) (P41145 whole entry, looked up): as the sequence (P41145 whole entry) above
T3 sequence (P41143 whole entry): as the sequence (P41143 whole entry, looked up) above
T1 sequence (P35372 whole entry): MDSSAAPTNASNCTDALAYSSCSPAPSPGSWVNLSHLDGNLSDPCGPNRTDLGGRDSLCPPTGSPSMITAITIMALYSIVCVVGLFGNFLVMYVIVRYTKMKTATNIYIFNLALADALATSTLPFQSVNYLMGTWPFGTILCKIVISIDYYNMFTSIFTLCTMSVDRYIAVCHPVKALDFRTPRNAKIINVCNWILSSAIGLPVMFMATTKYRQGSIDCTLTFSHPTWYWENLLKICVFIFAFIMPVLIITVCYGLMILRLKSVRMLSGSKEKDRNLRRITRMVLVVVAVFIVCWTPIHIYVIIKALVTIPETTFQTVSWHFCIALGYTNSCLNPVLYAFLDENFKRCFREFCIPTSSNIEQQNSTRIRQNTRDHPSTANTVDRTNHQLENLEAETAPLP
Chain of Opioid receptors; mu & kappa (Homo sapiens) (P35372 whole entry, looked up): as the sequence (P35372 whole entry) above
Chain of Opioid receptors; mu & kappa (Homo sapiens) (P41145 whole entry, looked up): as the sequence (P41145 whole entry) above

As to `COC(=O)[C@@H]1C[C@H](OC(=N)C(Cl)(Cl)Cl)C(=O)[C@H]2[C@@]1(C)CC[C@H]1C(=O)O[C@H](c3ccoc3)C[C@]21C`, the Selectivity in experiment [1] is 95; in [3], greater than 150. On Mu-type opioid receptor [2], this compound came in with an inhibition constant Ki greater than 10 µM.

In [4], `COC(=O)[C@@H]1C[C@H](OS(C)(=O)=O)C(=O)[C@H]2[C@@]1(C)CC[C@H]1C(=O)O[C@H](c3ccoc3)C[C@]21C` displayed an Emax of 112%. In experiment [5], this compound gave an EC50 of 0.03 µM. This compound showed an inhibition constant (Ki) in experiment [6] greater than 10 µM.

Consider `COC(=O)[C@@H]1C[C@H](OC(=O)c2cccnc2)C(=O)[C@H]2[C@@]1(C)CC[C@H]1C(=O)O[C@H](c3ccoc3)C[C@]21C`, for which the Emax is 76% in experiment [4] and 110% on Mu-type opioid receptor [8]. For the same compound, the Selectivity amounted to 3 in experiment [1] and 0.04 in [3]. For the same compound, the values for the EC50 (on Mu-type opioid receptor [7]; in [5]) were 2.1 µM and 5.74 µM, respectively. Also, in experiment [6], the Ki was 4.82 µM.

In the case of `COC(=O)[C@@H]1C[C@H](O)[C@H](O)[C@@H]2[C@@]3(C)C[C@@H](c4ccoc4)OC(=O)[C@H]3CC[C@]21C`, the Ki (in [9]; on Mu-type opioid receptor [2]; in [6]) was greater than 10 µM throughout.

In the case of `C=CCNC(=O)O[C@H]1C[C@@H](C(=O)OC)[C@]2(C)CC[C@H]3C(=O)O[C@H](c4ccoc4)C[C@]3(C)[C@H]2C1=O`, the Selectivity in experiment [1] was 55; in experiment [3], 5. Besides, the Ki at Mu-type opioid receptor [2] is 0.64 µM; in experiment [6], 6.46 µM.

Compound `CCC(=O)O[C@H]1C[C@@H](C(=O)OC)[C@]2(C)CC[C@H]3C(=O)O[C@H](c4ccoc4)C[C@]3(C)[C@H]2C1=O` showed an Emax in experiment [4] of 110%. In experiment [1], this compound came in with a Selectivity of 2730. Moreover, the values for the Ki (at Mu-type opioid receptor [2]; in experiment [6]) were greater than 1 µM and 6.69 µM, respectively. For the same compound, the EC50 in experiment [5] was 0.14 µM.

`COC(=O)[C@@H]1C[C@H](OC(C)=O)[C@H](OC(C)=O)[C@H]2[C@@]1(C)CC[C@H]1C(=O)O[C@H](c3ccoc3)C[C@]21C`: the Selectivity in experiment [1] and in experiment [3] was greater than 15 each time. Further, the inhibitory constant (Ki) (on Mu-type opioid receptor [2]; in experiment [6]) was greater than 10 µM each time.

Regarding `COC(=O)C(=O)O[C@H]1C[C@@H](C(=O)OC)[C@]2(C)CC[C@H]3C(=O)O[C@H](c4ccoc4)C[C@]3(C)[C@H]2C1=O`, the Selectivity in [1] and in [3] was greater than 30 in each case. Moreover, the Ki (on Mu-type opioid receptor [2]; in experiment [6]) was greater than 10 µM throughout.

Take `COC(=O)[C@@H]1C[C@H](OC(=O)Nc2ccccc2)C(=O)[C@H]2[C@@]1(C)CC[C@H]1C(=O)O[C@H](c3ccoc3)C[C@]21C`: the Emax in experiment [4] amounted to 100%; on Mu-type opioid receptor [10], 92%. Also, the Selectivity in experiment [1] was determined as 2; in [3], 0.2. In addition, the EC50 on Mu-type opioid receptor [7] is 0.59 µM; in experiment [5], 0.48 µM; in experiment [11], 2.53 µM.

`C=C(C)C(=O)O[C@H]1C[C@@H](C(=O)OC)[C@]2(C)CC[C@H]3C(=O)O[C@H](c4ccoc4)C[C@]3(C)[C@H]2C1=O`: the results for the Selectivity in experiment [1] and in experiment [3] were 210 and 7, respectively. Also, the Ki on Mu-type opioid receptor [2] is 0.26 µM; in experiment [6], 8.88 µM.

Take `COC(=O)[C@@H]1C[C@H](OC(=O)C(C)C)C(=O)[C@H]2[C@@]1(C)CC[C@H]1C(=O)O[C@H](c3ccoc3)C[C@]21C`: the Emax in experiment [4] came to 105%. In addition, the Ki was 2.98 µM at Mu-type opioid receptor [2] and greater than 10 µM in experiment [6]. This compound registered a 50% effective concentration (EC50) in experiment [5] of 0.36 µM. Also, the Selectivity in [3] turned out to be 196.

`COC(=O)[C@@H]1C[C@H](O[Si](C)(C)C)C(=O)[C@H]2[C@@]1(C)CC[C@H]1C(=O)O[C@H](c3ccoc3)C[C@]21C`: the Selectivity in [1] and in experiment [3] was greater than 7 each time. The Ki (on Mu-type opioid receptor [2]; in experiment [6]) was greater than 10 µM in each case.

`COC(=O)[C@@H]1C[C@H](OC(C)=O)C(=O)[C@H]2[C@@]1(C)CC[C@H]1C(=O)O[C@H](c3ccoc3)C[C@]21C` [SALVINORIN A]: the inhibition result in the experiment with Mus musculus [12] and in the experiment on Mus musculus [15] was “inactive” in each case. Also, the ED50 worked out at 1.98 mg/kg in the experiment on Mus musculus [13] and 0.59 mg/kg in the experiment with Mus musculus [14].

In the case of `COC(=O)[C@@H]1C[C@H](OC(=O)c2ccccc2)C(=O)[C@H]2[C@@]1(C)CC[C@H]1C(=O)O[C@H](c3ccoc3)C[C@]21C` [HERKINORIN], the Emax was determined as 140% in [4] and 130% on Mu-type opioid receptor [10]. Moreover, the Selectivity in experiment [1] worked out at 12; in experiment [3] it was 0.13. The EC50 amounted to 1.32 µM in experiment [5] and 0.5 µM on Mu-type opioid receptor [16]. For the same compound, in experiment [6], the affinity, expressed as Ki, was 1.17 µM.

As for `COC(=O)[C@@H]1C[C@H](O)[C@H](O)[C@H]2[C@@]1(C)CC[C@H]1C(=O)O[C@H](c3ccoc3)C[C@]21C`, the Ki is 3.19 µM in [9], 5.74 µM on Mu-type opioid receptor [2] and greater than 10 µM in experiment [6]. For the same compound, the Selectivity in experiment [1] was greater than 3; in [3], 2.

As to `CN1CC[C@]23c4c5ccc(O)c4O[C@H]2[C@@H](O)C=C[C@H]3[C@H]1C5` [MORPHINE], it took a dose of 0.8 mg/kg to reach the 50% effect level in the experiment on Mus musculus [17] (ED50).

(Values after ChEMBL document CHEMBL1145160, “Neoclerodane diterpenes as a novel scaffold for mu opioid receptor ligands” (J Med Chem, 2005).)
